# pIC50: −log10 of the molar value.
# Tests used:
# [1] = biological target: T1, Casein kinase I isoform alpha (Sus scrofa, UniProt O19175); test: Inhibition of pig brain CK1 using RRKHAAIGpSAYSITA as substrate after 30 mins by scintillation counting analysis in presence of [gamma-33P]ATP
# T1 sequence (O19175 whole entry): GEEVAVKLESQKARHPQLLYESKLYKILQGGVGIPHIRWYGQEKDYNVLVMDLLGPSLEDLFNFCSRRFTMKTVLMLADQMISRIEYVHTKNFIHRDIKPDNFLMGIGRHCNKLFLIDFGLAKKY
# [2] = biological target: Dual specificity tyrosine-phosphorylation-regulated kinase 1A (Rattus norvegicus, UniProt Q63470); test: Inhibition of rat recombinant DYRK1A expressed in Escherichia coli using myelin basic protein as substrate after 30 mins by scintillation counting analysis in presence of [gamma-33P]ATP
# [3] = biological target: Glycogen synthase kinase-3 (Sus scrofa, UniProt B2LUN4+I6LNT8); test: Inhibition of pig brain GSK-3alpka/beta using YRRAAVPPSPSLSRHSSPHQSpEDEEE as substrate after 30 mins by scintillation counting analysis in presence of [gamma-33P]ATP
# [4] = biological target: Cyclin-dependent kinase 5/CDK5 activator 1 (Homo sapiens, UniProt Q00535); test: Inhibition of human recombinant CDK5/p25 after 30 mins by scintillation counting analysis in presence of [gamma-33P]ATP; assay type: protein-complex assay
# [5] = system: HCT-116; test: Cytotoxicity against human HCT116 cells after 48 hrs by MTT assay; assay type: functional, cell-based; conditions: HCT-116, 48 h
# Procedure, shortened: (§1)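 Run in triplicate, with the mean reported; the IC50 for each cell line comes from non-linear regression with a 95% confidence interval.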
# [6] = system: OVCAR-8; test: Cytotoxicity against human OVCAR8 cells after 48 hrs by MTT assay; assay type: functional, cell-based; conditions: OVCAR-8, 48 h; procedure, shortened: as §1
# [7] = system: SF-295; test: Cytotoxicity against human SF295 cells after 48 hrs by MTT assay; assay type: functional, cell-based; conditions: SF-295, 48 h; procedure, shortened: as §1
# [8] = system: HL-60; test: Cytotoxicity against human HL60 cells after 48 hrs by MTT assay; assay type: functional, cell-based; conditions: HL-60, 48 h; procedure, shortened: as §1
# Cyclin-dependent kinase 5/CDK5 activator 1, sequence (Q00535 whole entry): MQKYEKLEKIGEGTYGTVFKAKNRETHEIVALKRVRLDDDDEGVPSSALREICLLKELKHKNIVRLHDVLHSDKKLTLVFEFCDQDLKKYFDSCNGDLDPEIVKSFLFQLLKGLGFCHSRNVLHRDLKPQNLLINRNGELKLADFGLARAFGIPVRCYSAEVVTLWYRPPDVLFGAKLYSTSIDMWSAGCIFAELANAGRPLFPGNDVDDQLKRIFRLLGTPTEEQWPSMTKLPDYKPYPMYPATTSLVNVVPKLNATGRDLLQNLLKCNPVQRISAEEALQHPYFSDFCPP
# Cyclin-dependent kinase 5/CDK5 activator 1, sequence (Q15078 whole entry, further chain): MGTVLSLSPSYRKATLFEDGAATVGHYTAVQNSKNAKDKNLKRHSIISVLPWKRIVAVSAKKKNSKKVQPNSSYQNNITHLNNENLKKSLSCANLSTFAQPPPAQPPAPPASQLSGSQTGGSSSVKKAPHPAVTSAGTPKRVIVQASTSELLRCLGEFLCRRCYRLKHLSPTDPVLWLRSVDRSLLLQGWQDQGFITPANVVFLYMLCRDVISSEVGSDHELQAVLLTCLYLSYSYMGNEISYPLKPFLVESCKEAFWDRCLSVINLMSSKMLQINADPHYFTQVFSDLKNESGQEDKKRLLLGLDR
SMILES,pIC50 [1],pIC50 [2],IC50 [3],pIC50 [4],pIC50 [5],pIC50 [6],pIC50 [7],pIC50 [8]
CC(C)C(=O)Nc1n[nH]c(=O)c2ccccc12,< 5.00,< 5.00,> 10 µM,< 5.00,–,–,–,–
Nc1n[nH]c(=O)c2ccccc12,< 5.00,5.39,> 10 µM,< 5.00,4.90,4.93,5.22,5.05
O=C(Nc1n[nH]c(=O)c2ccccc12)c1ccccc1,< 5.00,< 5.00,> 10 µM,< 5.00,–,–,–,–
O=c1cc(-c2ccccc2)c(NCCN2CCCCC2)n[nH]1,< 5.00,< 5.00,> 10 µM,< 5.00,–,–,–,–
CN1CCC(Nc2cc(-c3ccccc3)c(=O)[nH]n2)CC1,< 5.00,< 5.00,> 10 µM,< 5.00,–,–,–,–
CCCNc1n[nH]c(=O)c2ccccc12,< 5.00,< 5.00,> 10 µM,< 5.00,–,–,–,–
O=c1[nH]nc(NCCN2CCCCC2)c2ccccc12,< 5.00,< 5.00,> 10 µM,< 5.00,–,–,–,–
CC(=O)Nc1n[nH]c(=O)cc1-c1ccccc1,< 5.00,< 5.00,> 10 µM,< 5.00,–,–,–,–
Nc1n[nH]c(=O)cc1-c1ccccc1,< 5.00,< 5.00,> 10 µM,< 5.00,–,–,–,–
CC(=O)Nc1cc(-c2ccccc2)c(=O)[nH]n1,< 5.00,5.00,2.2 µM,< 5.00,4.81,4.85,5.12,4.94
Nc1cc(-c2ccccc2)c(=O)[nH]n1,< 5.00,5.22,8.1 µM,< 5.00,5.36,5.31,5.24,5.44
O=C(Nc1cc(-c2ccccc2)c(Cl)nn1)c1ccccc1,< 5.00,< 5.00,> 10 µM,< 5.00,–,–,–,–
O=C(Nc1cc(-c2ccccc2)c(=O)[nH]n1)c1ccccc1,< 5.00,< 5.00,> 10 µM,< 5.00,–,–,–,–
CCCCCC(=O)N(C(=O)CCCCC)c1nnc(Cl)c2ccccc12,< 5.00,< 5.00,> 10 µM,< 5.00,–,–,–,–
O=C(Cc1ccccc1)N(C(=O)Cc1ccccc1)c1nnc(Cl)c2ccccc12,< 5.00,< 5.00,> 10 µM,< 5.00,–,–,–,–
O=C(Cc1ccccc1)Nc1nnc(Cl)c2ccccc12,< 5.00,< 5.00,> 10 µM,< 5.00,–,–,–,–
CC(=O)N(C(C)=O)c1n[nH]c(=O)c2ccccc12,< 5.00,< 5.00,> 10 µM,< 5.00,–,–,–,–
CC(C)C(=O)N(C(=O)C(C)C)c1n[nH]c(=O)c2ccccc12,< 5.00,< 5.00,> 10 µM,< 5.00,–,–,–,–
O=C(Cc1ccccc1)Nc1n[nH]c(=O)c2ccccc12,< 5.00,< 5.00,> 10 µM,< 5.00,–,–,–,–
CC(=O)Nc1n[nH]c(=O)c2ccccc12,< 5.00,< 5.00,> 10 µM,< 5.00,–,–,–,–
O=c1[nH]nc(NCc2ccccc2)cc1-c1ccccc1,< 5.00,< 5.00,> 10 µM,< 5.00,–,–,–,–
O=c1cc(-c2ccccc2)c(NCc2ccccc2)n[nH]1,< 5.00,< 5.00,> 10 µM,< 5.00,–,–,–,–
CCCNc1cc(-c2ccccc2)c(=O)[nH]n1,< 5.00,< 5.00,> 10 µM,< 5.00,–,–,–,–
CCCNc1n[nH]c(=O)cc1-c1ccccc1,< 5.00,< 5.00,> 10 µM,< 5.00,–,–,–,–
O=c1[nH]nc(NCCN2CCCCC2)cc1-c1ccccc1,< 5.00,< 5.00,> 10 µM,< 5.00,–,–,–,–

# From ChEMBL document CHEMBL2346615, “Design, synthesis, and molecular modelling of pyridazinone and phthalazinone derivatives as protein kinases inhibitors” (Bioorg Med Chem Lett, 2013)
